ChEMBL document CHEMBL4190236, “New arylpyrazoline-coumarins: Synthesis and anti-inflammatory activity” (Eur J Med Chem, 2017)
Each block holds one compound with its values, some of them ahead of it. Calls of active or inactive are those of the source. No cut-off for these calls is given here.

Assays:
[1] = system: Rattus norvegicus; assay: Anti-inflammatory activity in Sprague-Dawley rat assessed as inhibition of carrageenan-induced paw edema at 10 mg/kg, po administered 30 mins prior to carrageenan challenge measured after 1 hr relative to control; format: functional
In short: (§1)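 Male rats given test agent or diclofenac orally at 10 mg/kg, suspended in 0.5% Na CMC, 30 min before 0.1 mL of 1% (w/v) carrageenan injected into right hind paw. Vehicle control received 0.5% sodium CMC. Paw thickness measured at 1, 3 and 5 h. % inhibition calculated from paw oedema of treated versus control group. Table gives n = 5.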

[2] = system: Rattus norvegicus; assay: Anti-inflammatory activity in Sprague-Dawley rat assessed as inhibition of carrageenan-induced paw edema at 10 mg/kg, po administered 30 mins prior to carrageenan challenge measured after 3 hrs relative to control; format: functional; in short: as §1
[3] = system: Rattus norvegicus; assay: Anti-inflammatory activity in Sprague-Dawley rat assessed as inhibition of carrageenan-induced paw edema at 10 mg/kg, po administered 30 mins prior to carrageenan challenge measured after 5 hrs relative to control; format: functional; in short: as §1
[4] = system: RAW264.7; assay: Anti-inflammatory activity in mouse RAW264.7 cells assessed as inhibition of LPS-induced IL-6 release at 10 uM preincubated for 1 hr followed by LPS stimulation measured after 24 hrs by ELISA relative to control; format: functional
In short: (§2)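 RAW264.7 cells (DMEM, 10% FBS, 37 °C, 5% CO2) plated at 7 × 10^4 cells/well and grown 24 h, then serum-starved 2.5 h. Exposed to 10 µM compound for 1 h, then LPS 1 µg/mL for 24 h. TNF-α or IL-6 in the medium quantified by mouse ELISA. Cytokine amount normalized to protein of viable cell pellets. Expressed as % inhibition.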

[5] = system: RAW264.7; assay: Anti-inflammatory activity in mouse RAW264.7 cells assessed as inhibition of LPS-induced TNFalpha release at 10 uM preincubated for 1 hr followed by LPS stimulation measured after 24 hrs by ELISA relative to control; format: functional; in short: as §2
[6] = biological target: Transcription factor p65 (Mus musculus) (UniProt Q04207); assay: Inhibition of LPS-induced NFkB activation in mouse RAW264.7 cells assessed as reduction in nuclear translocation of p65 at 20 uM preincubated for 1 hr followed by LPS stimulation measured after 3 hrs by Western blot method; format: cell-based
[7] = system: RAW264.7; assay: Anti-inflammatory activity in mouse RAW264.7 cells assessed as inhibition of LPS-induced IL-6 release preincubated for 1 hr followed by LPS stimulation measured after 24 hrs by ELISA; format: functional, cell-based
In short: (§3)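 Serum-starved (2.5 h) RAW264.7 cells were pretreated 1 h with a range of compound concentrations, then given LPS 1 µg/mL for 24 h. TNF-α or IL-6 in the medium was quantified by mouse ELISA and normalized to protein of viable cell pellets.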

[8] = system: Rattus norvegicus; assay: Anti-inflammatory activity in po dosed adjuvant-induced Sprague-Dawley rat arthritis model assessed as reduction in bone destruction administered once daily from day 14 to 28 post-immunization measured by H and E staining based histopathological analysis; format: functional, organism-based
In short: (§4)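 Male SD rats (180–200 g), 8 per group. Arthritis induced by one intradermal injection of 0.1 mL CFA (heat-killed M. butyricum in paraffin oil, 10 mg/mL) into the right hind paw. Test agent at 45 or 90 mg/kg, aspirin 50 mg/kg, in 0.5% CMC-Na, given intragastrically once daily on days 14–28. Right ankle joints taken at day 28, fixed, EDTA-decalcified, cut at 5 µm and H&E stained.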

[9] = system: Rattus norvegicus; assay: Anti-inflammatory activity in po dosed adjuvant-induced Sprague-Dawley rat arthritis model assessed as reduction in inflammatory cell infilteration administered once daily from day 14 to 28 post-immunization measured by H and E staining based histopathological analysis; format: functional, organism-based; in short: as §4
[10] = system: RAW264.7; assay: Anti-inflammatory activity in mouse RAW264.7 cells assessed as inhibition of LPS-induced COX2 protein expression preincubated for 1 hr followed by LPS stimulation measured after 24 hrs by Western blot method; format: functional, cell-based
In short: (§5)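 Cells grown 24 h, serum-starved 2.5 h, pretreated 1 h with compound, then LPS 1 µg/mL for 24 h. Lysed in RIPA on ice, run on 10% SDS-PAGE, transferred to PVDF. Probed overnight at 4 °C with primary antibody for iNOS (130 kDa) or COX-2 (72 kDa), then HRP secondary. β-actin as loading control. At least three independent experiments.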

[11] = system: RAW264.7; assay: Anti-inflammatory activity in mouse RAW264.7 cells assessed as inhibition of LPS-induced iNOS protein expression preincubated for 1 hr followed by LPS stimulation measured after 24 hrs by Western blot method; format: functional, cell-based; in short: as §5
[12] = biological target: Mitogen-activated protein kinase kinase kinase 7 (Mus musculus) (UniProt Q62073); assay: Inhibition of TAK1 in mouse RAW264.7 cells assessed as inhibition of LPS-induced NFkB activation by measuring reduction in nuclear translocation of p65 at 2.5 to 10 uM preincubated for 1 hr followed by LPS stimulation measured after 3 hrs by DAPI staining based immunofluorescence assay
[13] = system: RAW264.7; assay: Cytotoxicity against mouse RAW264.7 cells assessed reduction in cell viability at 10 to 40 uM by MTT assay; format: cell-based; conditions: raw264.7, 40 µM
[14] = biological target: Mitogen-activated protein kinase kinase kinase 7 (Mus musculus) (UniProt Q62073); assay: Inhibition of LPS-induced TAK1 phosphorylation in mouse RAW264.7 cells preincubated for 1 hr followed by LPS stimulation measured after 30 min by Western blot method
[15] = biological target: Mitogen-activated protein kinase kinase kinase 7 (Mus musculus) (UniProt Q62073); assay: Inhibition of TAK1 in mouse RAW264.7 cells assessed as inhibition of LPS-induced NFkB activation by measuring reduction in nuclear translocation of p65 at 2.5 to 10 uM preincubated for 1 hr followed by LPS stimulation measured after 3 hrs by Western blot method
[16] = biological target: Mitogen-activated protein kinase kinase kinase 7 (Mus musculus) (UniProt Q62073); assay: Inhibition of TAK1 in mouse RAW264.7 cells assessed as reduction in LPS-induced MAPK p38 phosphorylation preincubated for 1 hr followed by LPS stimulation measured after 30 mins by Western blot method
[17] = system: RAW264.7; assay: Anti-inflammatory activity in mouse RAW264.7 cells assessed as inhibition of LPS-induced nitric oxide production preincubated for 1 hr followed by LPS stimulation measured after 24 hrs by Griess assay; format: functional, cell-based
In short: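 Griess nitrite assay. RAW264.7 cells pretreated 1 h with compound, then LPS 1 µg/mL for 24 h. Supernatant mixed 1:1 with Griess reagent, OD read at 540 nm against a NaNO2 standard curve. At least three independent experiments, each in duplicate.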

[18] = system: RAW264.7; assay: Anti-inflammatory activity in mouse RAW264.7 cells assessed as inhibition of LPS-induced TNFalpha release preincubated for 1 hr followed by LPS stimulation measured after 24 hrs by ELISA; format: functional, cell-based; in short: as §3
[19] = system: Rattus norvegicus; assay: Anti-inflammatory activity in po dosed adjuvant-induced Sprague-Dawley rat arthritis model assessed as reduction in synovial hyperplasia administered once daily from day 14 to 28 post-immunization measured by H and E staining based histopathological analysis; format: functional, organism-based; in short: as §4

Chain of Mitogen-activated protein kinase kinase kinase 7 (Mus musculus) (Q62073 whole entry, looked up): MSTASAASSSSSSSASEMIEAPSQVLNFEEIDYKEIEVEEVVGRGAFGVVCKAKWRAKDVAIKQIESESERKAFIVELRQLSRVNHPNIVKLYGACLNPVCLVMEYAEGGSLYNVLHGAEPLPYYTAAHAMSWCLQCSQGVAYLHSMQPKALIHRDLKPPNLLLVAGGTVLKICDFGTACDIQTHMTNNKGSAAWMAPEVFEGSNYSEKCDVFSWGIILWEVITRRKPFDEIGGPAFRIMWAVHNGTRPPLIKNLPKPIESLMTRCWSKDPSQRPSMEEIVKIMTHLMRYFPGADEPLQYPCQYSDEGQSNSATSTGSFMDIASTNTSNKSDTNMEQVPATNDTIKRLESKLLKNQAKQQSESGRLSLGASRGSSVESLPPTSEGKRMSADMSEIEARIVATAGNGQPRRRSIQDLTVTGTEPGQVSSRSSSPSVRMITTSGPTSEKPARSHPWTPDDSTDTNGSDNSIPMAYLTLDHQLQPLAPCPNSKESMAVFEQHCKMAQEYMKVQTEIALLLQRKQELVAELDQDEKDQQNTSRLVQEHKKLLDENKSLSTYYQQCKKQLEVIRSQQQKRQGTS
Chain of Transcription factor p65 (Mus musculus) (Q04207 whole entry): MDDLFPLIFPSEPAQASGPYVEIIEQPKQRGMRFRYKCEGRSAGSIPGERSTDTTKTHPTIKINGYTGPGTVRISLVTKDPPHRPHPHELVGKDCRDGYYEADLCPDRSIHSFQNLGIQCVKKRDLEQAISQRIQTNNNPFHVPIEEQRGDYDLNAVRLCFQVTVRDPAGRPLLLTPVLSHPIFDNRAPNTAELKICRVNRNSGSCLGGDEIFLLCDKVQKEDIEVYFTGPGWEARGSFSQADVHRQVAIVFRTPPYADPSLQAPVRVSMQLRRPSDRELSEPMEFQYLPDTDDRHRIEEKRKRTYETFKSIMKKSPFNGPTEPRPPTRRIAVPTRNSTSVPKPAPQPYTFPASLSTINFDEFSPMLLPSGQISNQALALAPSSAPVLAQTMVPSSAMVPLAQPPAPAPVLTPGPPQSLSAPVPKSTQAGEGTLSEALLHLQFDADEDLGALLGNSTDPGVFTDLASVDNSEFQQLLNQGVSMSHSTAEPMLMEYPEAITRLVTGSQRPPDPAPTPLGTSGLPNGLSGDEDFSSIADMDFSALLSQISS

SMILES: CC(C)NCC(=O)N1N=C(c2cc3ccccc3oc2=O)CC1c1ccccc1C(F)(F)F (stereo not drawn)
- inhibition in vivo at 10 mg/kg [1]: 17%
- inhibition in vivo at 10 mg/kg [2]: 20%
- inhibition in vivo at 10 mg/kg [3]: 13%

SMILES: C=CCN(CC=C)CC(=O)N1N=C(c2cc3ccccc3oc2=O)CC1c1ccccc1C(F)(F)F (stereo not drawn)
- inhibition [4]: Active
- inhibition [5]: Active
- inhibition in vivo at 10 mg/kg [1]: 28%
- inhibition in vivo at 10 mg/kg [2]: 49%
- inhibition in vivo at 10 mg/kg [3]: 45%

- inhibition [6]: Active
SMILES: Cc1ccc(S(=O)(=O)/C=C/C#N)cc1

SMILES: Cc1ccc(-c2cc(C(F)(F)F)nn2-c2ccc(S(N)(=O)=O)cc2)cc1 [CELECOXIB]
- inhibition in vivo at 10 mg/kg [1]: 55%
- inhibition in vivo at 10 mg/kg [2]: 59%
- inhibition in vivo at 10 mg/kg [3]: 61%

SMILES: O=C(CN1CCCCC1)N1N=C(c2cc3ccccc3oc2=O)CC1c1ccc(C(F)(F)F)cc1 (stereo not drawn)
- inhibition [4]: Active
- inhibition [5]: Active
- inhibition in vivo at 10 mg/kg [1]: 32%
- inhibition in vivo at 10 mg/kg [2]: 41%
- inhibition in vivo at 10 mg/kg [3]: 36%

- IC50 [7]: 14.2 µM
- inhibition [12]: Active
- inhibition [14]: Dose-dependent effect
- inhibition [15]: Active
- inhibition [16]: Dose-dependent effect
- IC50 [18]: 16.8 µM
SMILES: COc1ccc(-c2coc3cc(OCC(=O)N4N=C(c5cc6ccccc6oc5=O)CC4c4ccc(C(F)(F)F)cc4)ccc3c2=O)cc1 (stereo not drawn)
- Activity [8]: Dose-dependent effect
- Activity [9]: Dose-dependent effect
- Activity [10]: Dose-dependent effect
- Activity [11]: Dose-dependent effect
- inhibition at 10 µM [4]: 41.2%
- inhibition at 10 µM [5]: 40.4%
- inhibition in vivo at 10 mg/kg [1]: 49%
- Activity [13]: Non-Toxic
- inhibition in vivo at 10 mg/kg [2]: 60%
- inhibition in vivo at 10 mg/kg [3]: 59%
- Activity [17]: Dose-dependent effect
- Activity [19]: Dose-dependent effect

SMILES: O=C(O)Cc1ccccc1Nc1c(Cl)cccc1Cl [DICLOFENAC]
- inhibition in vivo at 10 mg/kg [1]: 41%
- inhibition in vivo at 10 mg/kg [2]: 77%
- inhibition in vivo at 10 mg/kg [3]: 48%
